Test results from publication PMC10693930 (Biochemistry, 2023).

Tests used:
K46A SaPC [1] = target: T1, K46A SaPC (Staphylococcus aureus, UniProt A0A0H3JRU9, K46A); assay: Pyruvate carboxylation assay; format: biochemical; conditions: for ratio (Ka CoA / Ka acetyl-CoA): discrimination of acetyl-CoA over CoA
E418A SaPC [2] = target: T2, E418A SaPC (Staphylococcus aureus, UniProt A0A0H3JRU9, E418A); assay: Pyruvate carboxylation assay; format: biochemical; conditions: for activation of pyruvate carboxylation: up to 4 mM acetyl-CoA and 30 mM CoA
R21A SaPC [3] = target: T3, R21A SaPC (Staphylococcus aureus, UniProt A0A0H3JRU9, R21A); assay: Pyruvate carboxylation assay; format: biochemical; conditions: for ratio (Ka CoA / Ka acetyl-CoA): discrimination of acetyl-CoA over CoA
SaPC = conditions: cited from earlier work
WT SaPC [4] = target: T4, WT SaPC (Staphylococcus aureus, UniProt A0A0H3JRU9); assay: Pyruvate carboxylation inhibition assay with CT domain inhibitors; format: biochemical
In short: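 WT SaPC (5 μg/mL) was pre-incubated with inhibitor and acetyl-CoA, and the reaction was started with 10× substrate mix (final 25 mM NaHCO3, 2.5 mM ATP, 12 mM pyruvate). MDH-coupled (10 U/mL MDH, 0.12 mM NADH); change in A340 monitored. Inhibitor 0–1 mM or 0–50 mM by compound. MDH-only controls. Triplicate; SD of three trials.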

R21A SaPC [5] = target: T3, R21A SaPC; assay: Pyruvate carboxylation inhibition assay with CT domain inhibitors; format: biochemical; conditions: 2.5 mM acetyl-CoA vs none
K46A SaPC [6] = target: T1, K46A SaPC; assay: as above; format: biochemical; conditions: 2.5 mM acetyl-CoA vs none
E418A SaPC [7] = target: T2, E418A SaPC; assay: as above; format: biochemical
WT SaPC [8] = target: T4, WT SaPC; assay: Pyruvate carboxylation assay; format: biochemical; conditions: for EC50: Ka (apparent activation constant); for increase of apparent Ka in the presence of L-aspartate: 20 mM L-aspartate vs none; for ratio (Ka CoA / Ka acetyl-CoA): discrimination of acetyl-CoA over CoA
K411A SaPC [9] = target: T5, K411A SaPC (Staphylococcus aureus, UniProt A0A0H3JRU9, K411A); assay: Pyruvate carboxylation assay; format: biochemical
WT SaPC [10] = target: T4, WT SaPC; assay: ADP phosphorylation assay; format: biochemical
K411A SaPC [11] = target: T5, K411A SaPC; assay: ADP phosphorylation assay; format: biochemical
PC = conditions: cited from earlier work
[12] = target: ΔBCΔBCCP SaPC (Staphylococcus aureus (strain Mu50 / ATCC 700699)); assay: SEC
K46A SaPC [13] = target: T1, K46A SaPC; assay: ADP phosphorylation assay; format: biochemical; conditions: up to 1 mM acetyl-CoA
E418A SaPC [14] = target: T2, E418A SaPC; assay: ADP phosphorylation assay; format: biochemical; conditions: up to 1 mM acetyl-CoA
R21A SaPC [15] = target: T3, R21A SaPC; assay: ADP phosphorylation assay; format: biochemical; conditions: up to 1 mM acetyl-CoA
SEC = target: the molecule itself; assay: SEC
[16] = Acyl-CoA + 20 mM L-aspartate, Table 1

## N[C@@H](CC(=O)O)C(=O)O [L-aspartate]
K46A SaPC [1]; K46A SaPC, up to 100 mM, nonspecific inhibition above 100 mM
  inhibition of pyruvate carboxylation: not inhibited
E418A SaPC [2]; up to 100 mM, nonspecific inhibition above 100 mM
  inhibition of pyruvate carboxylation: not inhibited
R21A SaPC [3]; R21A SaPC, up to 100 mM, nonspecific inhibition above 100 mM
  inhibition of pyruvate carboxylation: not inhibited
SaPC
  decrease of kcat in the presence of inhibitor: 2-5 fold

## O=C(O)C(=O)O [oxalate]
WT SaPC [4]; SaPC, CT domain inhibitors
  change of potency in the presence of acetyl-CoA: significantly reduced potency
WT SaPC [4]; WT SaPC, acetyl-CoA at ~7 times the Ka value (10 μM, Figure 6C)
  increase in the IC50 for oxalate inhibition: ~ 6 fold
WT SaPC [4]; WT SaPC, in the presence of CoA (500 μM, Figure 6B)
  increase in the IC50 for oxalate inhibition: ~ 13 fold
WT SaPC [4]; WT SaPC, in the presence of L-aspartate (5 mM, Figure 6B)
  change of the IC50 for oxalate inhibition: did not alter
WT SaPC [4]; WT SaPC, saturating acetyl-CoA vs none
  increase in the IC50 for oxalate inhibition: > 20 fold
R21A SaPC [5]
  increase in the IC50 for oxalate inhibition: 8 fold
K46A SaPC [6]
  increase in the IC50 for oxalate inhibition: 8 fold
E418A SaPC [7]
  inhibition of pyruvate carboxylation: inhibited
E418A SaPC [7]; 500 μM acetyl-CoA
  change of inhibition in the presence of acetyl-CoA: unchanged

## CC(C)(COP(=O)(O)OP(=O)(O)OC[C@H]1O[C@@H](n2cnc3c(N)ncnc32)[C@H](O)[C@@H]1OP(=O)(O)O)[C@@H](O)C(=O)NCCC(=O)NCCS [CoA]
WT SaPC [8]; [16]
  h (Hill coefficient): 1.8 ± 0.2
  EC50: 130 ± 10 µM
WT SaPC [8]; Acyl-CoA alone, Table 1
  h (Hill coefficient): 1.4 ± 0.2
WT SaPC [8]; WT SaPC, Table 2 series
  EC50: 49 ± 7 µM
WT SaPC [8]; WT SaPC
  increase of apparent Ka in the presence of L-aspartate: ~ 4 fold
K46A SaPC [1]
  EC50: 1500 ± 100 µM
E418A SaPC [2]
  activation of pyruvate carboxylation: unresponsive to activation
R21A SaPC [3]
  EC50: 1800 ± 53 µM
K411A SaPC [9]
  EC50: 100 ± 4.8 µM
WT SaPC [10]
  EC50: 320 ± 30 µM
K411A SaPC [11]
  EC50: 420 ± 30 µM

## CC(=O)SCCNC(=O)CCNC(=O)[C@H](O)C(C)(C)CO [acetylpantetheine]
PC; lacks the nucleotidyl portion
  binding and activation of PC: binds to but does not activate PC

## ΔBCΔBCCP SaPC (domain or fragment)
[12]
  stoichiometry N: 2

## CC(=O)SCCNC(=O)CCNC(=O)[C@H](O)C(C)(C)COP(=O)(O)OP(=O)(O)OC[C@H]1O[C@@H](n2cnc3c(N)ncnc32)[C@H](O)[C@@H]1OP(=O)(O)O [Acetyl-CoA]
WT SaPC [8]; [16]
  Ka (apparent activation constant): 4.1 ± 0.3 µM
  h (Hill coefficient): 3.3 ± 0.6
WT SaPC [8]; Acyl-CoA alone, Table 1
  h (Hill coefficient): 1.5 ± 0.1
WT SaPC [8]; Acyl-CoA alone, Table 1, fit to Equation 1 (3′5′ diphosphoadenosine: Equation 2)
  Ka (apparent activation constant): 1.5 ± 0.1 µM
WT SaPC [8]; WT SaPC
  increase of apparent Ka in the presence of L-aspartate: ~ 4 fold
  ratio (Ka CoA / Ka acetyl-CoA): 33
WT SaPC [8]; WT SaPC, Table 2 series
  Ka (apparent activation constant): 1.5 ± 0.1 µM
WT SaPC [8]; WT SaPC, listed as acetyl-CoA
  ratio (Ka CoA / Ka acetyl-CoA): ~ 30
K46A SaPC [1]; K46A SaPC
  Ka (apparent activation constant): 340 ± 30 µM
  ratio (Ka CoA / Ka acetyl-CoA): 4
K46A SaPC [1]; K46A SaPC, listed as acetyl-CoA
  ratio (Ka CoA / Ka acetyl-CoA): 4 – 5
E418A SaPC [2]
  activation of pyruvate carboxylation: unresponsive to activation
R21A SaPC [3]; R21A SaPC
  Ka (apparent activation constant): 340 ± 50 µM
  ratio (Ka CoA / Ka acetyl-CoA): 5
R21A SaPC [3]; R21A SaPC, listed as acetyl-CoA
  ratio (Ka CoA / Ka acetyl-CoA): 4 – 5
K411A SaPC [9]; K411A SaPC
  Ka (apparent activation constant): 5.8 ± 0.2 µM
K411A SaPC [9]; K411A SaPC, discrimination of acetyl-CoA over CoA
  ratio (Ka CoA / Ka acetyl-CoA): 17
WT SaPC [10]; WT SaPC, ADP phosphorylation by carbamoyl phosphate
  Ka (apparent activation constant): 15 ± 6 µM
WT SaPC [10]; in all cases, including WT (Figure S4)
  concentration giving slight inhibition of ADP phosphorylation: greater than 4 mM
K46A SaPC [13]
  activation of ADP phosphorylation: unable to be activated
E418A SaPC [14]
  activation of ADP phosphorylation: unable to be activated
R21A SaPC [15]
  activation of ADP phosphorylation: unable to be activated
SaPC
  greater affinity than CoA: ~ 100 fold
  increase of binding affinity by the acetyl moiety: ~ 80 fold
  increase of kcat in the presence of activator: 5-10 fold
PC; depends on the organism
  increase of kcat in the presence of activator: up to 35 fold

B1: E418A SaPC (enzyme)
chain: MKQIKKLLVANRGEIAIRIFRAAAELDISTVAIYSNEDKSSLHRYKADESYLVGSDLGPAESYLNIERIIDVAKQANVDAIHPGYGFLSENEQFARRCAEEGIKFIGPHLEHLDMFGDKVKARTTAIKADLPVIPGTDGPIKSYELAKEFAEEAGFPLMIKATSGGGGKGMRIVREESELEDAFHRAKSEAEKSFGNSEVYIERYIDNPKHIEVQVIGDEHGNIVHLFERDCSVQRRHQKVVEVAPSVGLSPTLRQRICDAAIQLMENIKYVNAGTVEFLVSGDEFFFIEVNPRVQVEHTITEMVTGIDIVKTQILVAAGADLFGEEINMPQQKDITTLGYAIQCRITTEDPLNDFMPDTGTIIAYRSSGGFGVRLDAGDGFQGAEISPYYDSLLVKLSTHAISFKQAEEKMVRSLRAMRIRGVKTNIPFLINVMKNKKFTSGDYTTKFIEETPELFDIQPSLDRGTKTLEYIGNVTINGFPNVEKRPKPDYELASIPTVSSSKIASFSGTKQLLDEVGPKGVAEWVKKQDDVLLTDTTFRDAHQSLLATRVRTKDMINIASKTADVFKDGFSLEMWGGATFDVAYNFLKENPWERLERLRKAIPNVLFQMLLRASNAVGYKNYPDNVIHKFVQESAKAGIDVFRIFDSLNWVDQMKVANEAVQEAGKISEGTICYTGDILNPERSNIYTLEYYVKLAKELEREGFHILAIKDMAGLLKPKAAYELIGELKSAVDLPIHLHTHDTSGNGLLTYKQAIDAGVDIIDTAVASMSGLTSQPSANSLYYALNGFPRHLRTDIEGMESLSHYWSTVRTYYSDFESDIKSPNTEIYQHEMPGGQYSNLSQQAKSLGLGERFDEVKDMYRRVNFLFGDIVKVTPSSKVVGDMALYMVQNDLDEQSVITDGYKLDFPESVVSFFKGEIGQPVNGFNKDLQAVILKGQEALTARPGEYLEPVDFEKVRELLEEEQQGPVTEQDIISYVLYPKVYEQYIQTRNQYGNLSLLDTPTFFFGMRNGETVEIEIDKGKRLIIKLETISEPDENGNRTIYYAMNGQARRIYIKDENVHTNANVKPKADKSNPSHIGAQMPGSVTEVKVSVGETVKANQPLLITEAMKMETTIQAPFDGVIKQVTVNNGDTIATGDLLIEIEKATD
modifications: biotin, covalently tethered to the BCCP domain (co-expressed with BirA to ensure complete biotinylation; residue not stated)
SEC
  stoichiometry N: 4
